Values after ≈ are worked out from the molar mass of the structure shown. Active and inactive are the calls of the source. No cut-off for these calls is given here.
Key:
[1] = test system: Mycobacterium kansasii; test: Antimycobacterial activity against Mycobacterium kansasii My 235/80 after 21 days; format: functional; conditions: My 235/80, 504 h
How it was run: (§1)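 Micromethod MIC in Šula's semisynthetic medium at 37 °C. Compounds added in DMSO at 1000 down to 0.032 µmol/L. Isoniazid standard in sterile water at 0.5–250 µmol/L. Inocula: H37Rv 10^3, M. avium 10^5, M. kansasii 10^4. Read at 14 and 21 d, plus 7 d for M. kansasii.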

[2] = test system: Pseudomonas aeruginosa; test: Antibacterial activity against Pseudomonas aeruginosa CCM 1961 at 500 micromol/L after 24 to 48 hrs by broth microdilution method; format: functional, organism-based
How it was run: (§2)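 Broth microdilution in Mueller–Hinton broth, compounds dissolved in DMSO, tested over a dilution series from 500 downward. MIC taken as ≥95% growth reduction (IC95) versus drug-free control. Benzylpenicillin comparator. Readings at 24 and 48 h.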

[3] = test system: Staphylococcus epidermidis; test: Antibacterial activity against Staphylococcus epidermidis H 6966/08 after 48 hrs by broth microdilution method; format: functional; conditions: H 6966/08, 48 h; how it was run: as §2
[4] = test system: Staphylococcus aureus; test: Antibacterial activity against methicillin-resistant Staphylococcus aureus H 5996/08 after 24 hrs by broth microdilution method; format: functional; conditions: H 5996/08, 24 h; how it was run: as §2
[5] = test system: Lichtheimia corymbifera; test: Antifungal activity against Absidia corymbifera 272 after 48 hrs by broth microdilution method; format: functional; conditions: Lichtheimia corymbifera, 272, 48 h
How it was run: (§3)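 Broth microdilution in RPMI 1640 with glutamine, fluconazole as reference. For yeasts, MIC is ≥80% growth reduction (IC80) versus control. For filamentous fungi, the value is expressed as IC50. Readings at 24 and 48 h.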

[6] = test system: Enterococcus sp.; test: Antibacterial activity against Enterococcus sp. J 14365/08 at 500 micromol/L after 24 to 48 hrs by broth microdilution method; format: functional, organism-based; how it was run: as §2
[7] = test system: Mycobacterium kansasii; test: Antimycobacterial activity against Mycobacterium kansasii 6509/96 after 7 days; format: functional; conditions: 6509/96, 168 h; how it was run: as §1
[8] = test system: Aspergillus fumigatus; test: Antifungal activity against Aspergillus fumigatus 231 after 24 hrs by broth microdilution method; format: functional; conditions: Aspergillus fumigatus, 231, 24 h; how it was run: as §3
[9] = test system: Pichia kudriavzevii; test: Antifungal activity against Candida krusei E28 after 24 hrs by broth microdilution method; format: functional; conditions: E28, 24 h; how it was run: as §3
[10] = test system: Escherichia coli; test: Antibacterial activity against Escherichia coli CCM 4517 at 500 micromol/L after 24 to 48 hrs by broth microdilution method; format: functional, organism-based; how it was run: as §2
[11] = test system: Staphylococcus aureus; test: Antibacterial activity against Staphylococcus aureus CCM 4516/08 after 48 hrs by broth microdilution method; format: functional; conditions: CCM 4516/08, 48 h; how it was run: as §2
[12] = test system: Trichophyton mentagrophytes; test: Antifungal activity against Trichophyton mentagrophytes 445 after 120 hrs by broth microdilution method; format: functional; conditions: Trichophyton mentagrophytes, 445, 120 h
How it was run: (§4)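 Filamentous dermatophyte tested by broth microdilution in RPMI 1640 with glutamine, fluconazole as reference. Value expressed as IC50 relative to growth control. Read at 72 and 120 h.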

[13] = test system: Mycobacterium avium; test: Antimycobacterial activity against isoniazid, rifampicin, ethambutol and ofloxacin-resistant Mycobacterium avium My 330/88 after 21 days; format: functional; conditions: My 330/88, 504 h; how it was run: as §1
[14] = test system: Trichosporon asahii; test: Antifungal activity against Trichosporon asahii 1188 after 48 hrs by broth microdilution method; format: functional; conditions: Trichosporon asahii, 1188, 48 h; how it was run: as §3
[15] = test system: Mycobacterium avium; test: Antimycobacterial activity against isoniazid, rifampicin, ethambutol and ofloxacin-resistant Mycobacterium avium My 330/88 after 14 days; format: functional; conditions: My 330/88, 336 h; how it was run: as §1
[16] = test system: Mycobacterium kansasii; test: Antimycobacterial activity against Mycobacterium kansasii My 235/80 after 14 days; format: functional; conditions: My 235/80, 336 h; how it was run: as §1
[17] = test system: Klebsiella pneumoniae; test: Antibacterial activity against Klebsiella pneumoniae D 11750/08 at 500 micromol/L after 24 to 48 hrs by broth microdilution method; format: functional, organism-based; how it was run: as §2
[18] = test system: Mycobacterium kansasii; test: Antimycobacterial activity against Mycobacterium kansasii 6509/96 after 14 days; format: functional; conditions: 6509/96, 336 h; how it was run: as §1
[19] = test system: HepG2; test: Cytotoxicity against human HepG2 cells after 24 hrs by CellTiter assay; format: cell-based; conditions: HepG2, 24 h
How it was run: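 HepG2 cells (passage 27–33) in MEM with 10% FBS, L-glutamine and NEAA, seeded at 1×10^4 per well. Treated next day with compounds at 0.1–100 µM (or 0.1–25 µmol/L), triplicates, <1% DMSO, for 24 h at 37 °C, 5% CO2. MTS reagent added for 2 h, absorbance read at 490 nm. IC50 taken against untreated (100%) and 10% DMSO (0%) controls.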

[20] = test system: Klebsiella pneumoniae; test: Antibacterial activity against ESBL-positive Klebsiella pneumoniae J 14368/08 at 500 micromol/L after 24 to 48 hrs by broth microdilution method; format: functional, organism-based; how it was run: as §2
[21] = test system: Mycobacterium kansasii; test: Antimycobacterial activity against Mycobacterium kansasii 6509/96 after 21 days; format: functional; conditions: 6509/96, 504 h; how it was run: as §1
[22] = test system: Candida albicans; test: Antifungal activity against Candida albicans ATCC 44859 after 24 hrs by broth microdilution method; format: functional; conditions: ATCC 44859, 24 h; how it was run: as §3
[23] = test system: Aspergillus fumigatus; test: Antifungal activity against Aspergillus fumigatus 231 after 48 hrs by broth microdilution method; format: functional; conditions: Aspergillus fumigatus, 231, 48 h; how it was run: as §3
[24] = test system: Candida albicans; test: Antifungal activity against Candida albicans ATCC 44859 after 48 hrs by broth microdilution method; format: functional; conditions: ATCC 44859, 48 h; how it was run: as §3
[25] = test system: Staphylococcus epidermidis; test: Antibacterial activity against Staphylococcus epidermidis H 6966/08 after 24 hrs by broth microdilution method; format: functional; conditions: H 6966/08, 24 h; how it was run: as §2
[26] = test system: Mycobacterium tuberculosis; test: Antimycobacterial activity against Mycobacterium tuberculosis H37Rv My 331/88 after 21 days; format: functional; conditions: H37Rv My 331/88, 504 h; how it was run: as §1
[27] = test system: Pichia kudriavzevii; test: Antifungal activity against Candida krusei E28 after 48 hrs by broth microdilution method; format: functional; conditions: E28, 48 h; how it was run: as §3
[28] = test system: Lichtheimia corymbifera; test: Antifungal activity against Absidia corymbifera 272 after 24 hrs by broth microdilution method; format: functional; conditions: Lichtheimia corymbifera, 272, 24 h; how it was run: as §3
[29] = test system: Candida tropicalis; test: Antifungal activity against Candida tropicalis 156 at 500 micromol/L after 24 to 48 hrs by broth microdilution method; format: functional, organism-based; how it was run: as §3
[30] = test system: Nakaseomyces glabratus; test: Antifungal activity against Candida glabrata 20/I at 500 micromol/L after 24 to 48 hrs by broth microdilution method; format: functional, organism-based; how it was run: as §3
[31] = test system: Mycobacterium tuberculosis; test: Antimycobacterial activity against Mycobacterium tuberculosis H37Rv My 331/88 after 14 days; format: functional; conditions: H37Rv My 331/88, 336 h; how it was run: as §1
[32] = test system: Mycobacterium kansasii; test: Antimycobacterial activity against Mycobacterium kansasii My 235/80 after 7 days; format: functional; conditions: My 235/80, 168 h; how it was run: as §1
[33] = test system: Trichophyton mentagrophytes; test: Antifungal activity against Trichophyton mentagrophytes 445 after 72 hrs by broth microdilution method; format: functional; conditions: Trichophyton mentagrophytes, 445, 72 h; how it was run: as §4
[34] = test system: Staphylococcus aureus; test: Antibacterial activity against methicillin-resistant Staphylococcus aureus H 5996/08 after 48 hrs by broth microdilution method; format: functional; conditions: H 5996/08, 48 h; how it was run: as §2
[35] = test system: Staphylococcus aureus; test: Antibacterial activity against Staphylococcus aureus CCM 4516/08 after 24 hrs by broth microdilution method; format: functional; conditions: CCM 4516/08, 24 h; how it was run: as §2
[36] = test system: Trichosporon asahii; test: Antifungal activity against Trichosporon asahii 1188 after 24 hrs by broth microdilution method; format: functional; conditions: Trichosporon asahii, 1188, 24 h; how it was run: as §3

Compound | MIC [1] | Activity [2] | MIC95 [3] | MIC95 [4] | MIC50 [5] | Activity [6] | MIC [7] | MIC50 [8] | MIC80 [9] | Activity [10] | MIC95 [11] | MIC50 [12] | MIC [13] | MIC80 [14] | MIC [15] | MIC [16] | Activity [17] | MIC [18] | IC50 [19] | Activity [20] | other results
CCOP(=O)(OCC)Oc1ccc(Cl)cc1C(=O)Nc1ccc(Cl)cc1 | 8 µM (≈ 3.35 µg/mL) | inactive | 250 µM (≈ 105 µg/mL) | 125 µM (≈ 52.3 µg/mL) | > 500 µM | inactive | 8 µM (≈ 3.35 µg/mL) | > 500 µM | > 500 µM | inactive | 125 µM (≈ 52.3 µg/mL) | 500 µM (≈ 209 µg/mL) | 8 µM (≈ 3.35 µg/mL) | > 500 µM | 8 µM (≈ 3.35 µg/mL) | 8 µM (≈ 3.35 µg/mL) | inactive | 8 µM (≈ 3.35 µg/mL) | 13 µM | inactive | MIC [21]: 8 µM (≈ 3.35 µg/mL); MIC80 [22]: > 500 µM; MIC50 [23]: > 500 µM; MIC80 [24]: > 500 µM; MIC95 [25]: 125 µM (≈ 52.3 µg/mL); MIC [26]: 4 µM (≈ 1.67 µg/mL); MIC80 [27]: > 500 µM; MIC50 [28]: > 500 µM; Activity [29]: inactive; Activity [30]: inactive; MIC [31]: 4 µM (≈ 1.67 µg/mL); MIC [32]: 8 µM (≈ 3.35 µg/mL); MIC50 [33]: 500 µM (≈ 209 µg/mL); MIC95 [34]: 250 µM (≈ 105 µg/mL); MIC95 [35]: 62.5 µM (≈ 26.1 µg/mL); MIC80 [36]: > 500 µM
CCOP(=O)(OCC)Oc1ccc(Br)cc1C(=O)Nc1ccc(C(F)(F)F)cc1 | 2 µM (≈ 0.992 µg/mL) | inactive | 15.6 µM (≈ 7.75 µg/mL) | 15.6 µM (≈ 7.75 µg/mL) | > 500 µM | inactive | 2 µM (≈ 0.992 µg/mL) | > 500 µM | > 500 µM | inactive | 31.2 µM (≈ 15.5 µg/mL) | 250 µM (≈ 124 µg/mL) | 8 µM (≈ 3.97 µg/mL) | > 500 µM | 8 µM (≈ 3.97 µg/mL) | 2 µM (≈ 0.992 µg/mL) | inactive | 2 µM (≈ 0.992 µg/mL) | 1.84 µM | inactive | MIC [21]: 2 µM (≈ 0.992 µg/mL); MIC80 [22]: > 500 µM; MIC50 [23]: > 500 µM; MIC80 [24]: > 500 µM; MIC95 [25]: 7.81 µM (≈ 3.88 µg/mL); MIC [26]: 1 µM (≈ 0.496 µg/mL); MIC80 [27]: > 500 µM; MIC50 [28]: > 500 µM; Activity [29]: inactive; Activity [30]: inactive; MIC [31]: 1 µM (≈ 0.496 µg/mL); MIC [32]: 1 µM (≈ 0.496 µg/mL); MIC50 [33]: 250 µM (≈ 124 µg/mL); MIC95 [34]: 15.6 µM (≈ 7.75 µg/mL); MIC95 [35]: 15.6 µM (≈ 7.75 µg/mL); MIC80 [36]: > 500 µM

— ChEMBL document CHEMBL3102784, “Salicylanilide diethyl phosphates: synthesis, antimicrobial activity and cytotoxicity” (Bioorg Med Chem, 2014)
